Assay results from ChEMBL document CHEMBL4325892, “4-tert-Pentylphenoxyalkyl derivatives - Histamine H3 receptor ligands and monoamine oxidase B inhibitors” (Bioorg Med Chem Lett, 2018).

How the values were obtained:
[1] = target: T1, Amine oxidase [flavin-containing] B (Homo sapiens, UniProt P27338); test: Inhibition of human MAO-B expressed in baculovirus infected BTI insect cells using p-tyramine as substrate preincubated for 30 mins followed by substrate addition and measured after 1 hr by fluorescence-based Amplex Red MAO assay
T1 sequence (P27338 whole entry): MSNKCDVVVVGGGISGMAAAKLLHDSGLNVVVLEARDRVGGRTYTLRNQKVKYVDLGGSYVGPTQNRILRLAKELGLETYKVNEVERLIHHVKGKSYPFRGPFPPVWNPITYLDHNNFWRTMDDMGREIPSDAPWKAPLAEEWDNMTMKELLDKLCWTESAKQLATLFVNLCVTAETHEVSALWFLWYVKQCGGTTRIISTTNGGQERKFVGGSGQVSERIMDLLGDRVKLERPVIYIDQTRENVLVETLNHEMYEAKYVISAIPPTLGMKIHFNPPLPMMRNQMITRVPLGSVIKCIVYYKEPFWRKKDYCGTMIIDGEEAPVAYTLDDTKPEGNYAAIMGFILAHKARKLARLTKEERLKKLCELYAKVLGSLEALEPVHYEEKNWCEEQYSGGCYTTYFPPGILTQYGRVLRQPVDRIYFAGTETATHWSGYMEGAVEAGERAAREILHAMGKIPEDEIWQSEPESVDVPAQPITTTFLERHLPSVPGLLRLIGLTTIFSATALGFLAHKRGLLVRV

[2] = target: T1, Amine oxidase [flavin-containing] B; test: Inhibition of human MAO-B expressed in baculovirus infected BTI insect cells at 1 uM using p-tyramine as substrate preincubated for 30 mins followed by substrate addition and measured after 1 hr by fluorescence-based Amplex Red MAO assay relative to control
[3] = target: Histamine H3 receptor (Homo sapiens, UniProt Q9Y5N1); test: Displacement of [3H]-N-alpha-methylhistamine from human H3 receptor expressed in CHO-K1 cell membranes after 60 mins by microbeta2 scintillation counting analysis
Procedure, shortened: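 Radioligand binding with [3H]Nα-methylhistamine on membrane preparations from CHO-K1 cells stably expressing human H3 receptor; Ki reported as the mean of two independent experiments ± SEM.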

[4] = target: T2, MAO-A (Homo sapiens, UniProt P21397); test: Inhibition of human MAO-A expressed in baculovirus infected BTI insect cells at 10 uM using p-tyramine as substrate preincubated for 30 mins followed by substrate addition and measured after 1 hr by fluorescence-based Amplex Red MAO assay relative to control; settings: probe p-tyramine
T2 sequence (P21397 whole entry): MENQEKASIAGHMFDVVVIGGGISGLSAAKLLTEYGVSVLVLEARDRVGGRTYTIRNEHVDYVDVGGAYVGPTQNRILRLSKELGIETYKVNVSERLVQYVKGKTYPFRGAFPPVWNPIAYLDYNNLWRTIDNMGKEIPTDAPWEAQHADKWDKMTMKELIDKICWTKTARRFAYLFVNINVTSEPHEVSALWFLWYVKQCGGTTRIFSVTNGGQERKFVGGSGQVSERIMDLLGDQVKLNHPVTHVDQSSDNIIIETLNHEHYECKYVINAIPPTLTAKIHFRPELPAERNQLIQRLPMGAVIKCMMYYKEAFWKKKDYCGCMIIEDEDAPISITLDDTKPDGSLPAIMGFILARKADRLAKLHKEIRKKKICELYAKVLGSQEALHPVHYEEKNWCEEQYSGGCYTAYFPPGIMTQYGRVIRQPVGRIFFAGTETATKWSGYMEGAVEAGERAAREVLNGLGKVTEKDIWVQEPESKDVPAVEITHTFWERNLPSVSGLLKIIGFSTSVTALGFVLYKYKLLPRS

[5] = target: T1, Amine oxidase [flavin-containing] B; test: Reversible inhibition of human MAO-B expressed in baculovirus infected BTI insect cells at IC80 preincubated with compound and p-tyramine for 22 mins followed by p-tyramine increase to 1 mM and measured every minute for 5 hrs by fluorescence assay
Procedure, shortened: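 Reversibility test: hMAO B preincubated with inhibitor in the presence of 10 μM para-tyramine. After 22 min, para-tyramine raised to 1 mM, then fluorescence read every minute for 5 h.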

[6] = target: T1, Amine oxidase [flavin-containing] B; test: Non-competitive inhibition of human MAO-B expressed in baculovirus infected BTI insect cells at 0.2 to 20 nM preincubated with compound and p-tyramine for 22 mins followed by p-tyramine increase to 1 mM and measured every minute for 5 hrs by Lineweaver-Burk plot analysis
Procedure, shortened: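 Kinetic mode study: hMAO B activity measured at inhibitor 0, 0.2, 0.5 and 20 nM, each across six para-tyramine concentrations (0.05, 0.1, 0.5, 1.0, 1.5, 2.0 mM) to assign inhibition type.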

Sequence of Histamine H3 receptor (Q9Y5N1 whole entry): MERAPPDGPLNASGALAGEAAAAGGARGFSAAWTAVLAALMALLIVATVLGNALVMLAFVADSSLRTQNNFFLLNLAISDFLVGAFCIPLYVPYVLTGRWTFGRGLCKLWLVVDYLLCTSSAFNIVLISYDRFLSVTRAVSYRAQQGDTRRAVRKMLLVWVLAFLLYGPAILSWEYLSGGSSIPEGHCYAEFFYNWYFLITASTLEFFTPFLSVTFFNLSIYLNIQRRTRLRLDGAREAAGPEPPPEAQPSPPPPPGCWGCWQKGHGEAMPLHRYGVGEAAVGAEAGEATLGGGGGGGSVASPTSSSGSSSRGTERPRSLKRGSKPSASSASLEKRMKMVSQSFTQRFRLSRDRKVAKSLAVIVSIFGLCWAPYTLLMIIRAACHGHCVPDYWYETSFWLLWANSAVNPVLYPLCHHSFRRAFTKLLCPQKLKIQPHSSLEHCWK

Structure (SMILES) | IC50 [1] [nM] | inhibition at 1 µM [2] [%] | Ki [3] [nM] | inhibition at 1 h, 10 µM [4] [%] | inhibition (INH) [5] | inhibition (INH) [6]
CCC(C)(C)c1ccc(OCCCN2CCC(C)CC2)cc1 | 2070 |  | 147 |  |  | 
CCC(C)(C)c1ccc(OCCCCCN2CCCC(C)C2)cc1 (configuration not stated) | > 1000 | 29 |  |  |  | 
CCC(C)(C)c1ccc(OCCCN2CCCCC2C)cc1 (configuration not stated) | 20 |  | 437 | 5 | Active | 
C[C@H](NCc1ccc(OCc2cccc(F)c2)cc1)C(N)=O [SAFINAMIDE] |  |  |  |  | Active | 
CCC(C)(C)c1ccc(OCCCN2CCCCC2)cc1 | 19 |  | 37 | 14 | Active | 
CCC(C)(C)c1ccc(OCCCCCCN2CCCC(C)C2)cc1 (configuration not stated) | > 1000 | 46 |  |  |  | 
CCC(C)(C)c1ccc(OCCCCCCCCN2CCCC(C)C2)cc1 (configuration not stated) | > 1000 | 33 |  |  |  | 
CCC(C)(C)c1ccc(OCCCCN2CCCCC2)cc1 | 379 |  |  | 10 |  | 
CCC(C)(C)c1ccc(OCCCN2CC(C)CC(C)C2)cc1 (configuration not stated) | 962 |  | 753 | 7 |  | 
CCC(C)(C)c1ccc(OCCCCCCCN2CCCC(C)C2)cc1 (configuration not stated) | > 1000 | 35 |  |  |  | 
CCC(C)(C)c1ccc(OCCCN2CCCCCC2)cc1 | 65 |  | 298 | 12 |  | 
CCC(C)(C)c1ccc(OCCCN2CCCC2)cc1 | 4.5 |  | 63 | 5 | Active | Active
CCC(C)(C)c1ccc(OCCCCN2CCCC(C)C2)cc1 (configuration not stated) | 1230 |  |  |  |  | 

Second part, the molecule after the results:

IC50 [1] [nM] | inhibition at 1 µM [2] [%] | Ki [3] [nM] | inhibition at 1 h, 10 µM [4] [%] | inhibition (INH) [5] | inhibition (INH) [6] | Structure (SMILES)
> 1000 | 47 |  |  |  |  | CCC(C)(C)c1ccc(OCCCCN2CCC(C)CC2)cc1
> 1000 | 18 |  |  |  |  | CCC(C)(C)c1ccc(OCCCCCCCN2CCCCC2)cc1
> 1000 | 35 |  |  |  |  | CCC(C)(C)c1ccc(OCCCCCCCN2CCC(C)CC2)cc1
22 |  | 140 | 5 | Active |  | CCC(C)(C)c1ccc(OCCCN2C(C)CCCC2C)cc1 (configuration not stated)
> 1000 | 28 |  |  |  |  | CCC(C)(C)c1ccc(OCCCCCN2CCCCC2)cc1
> 1000 | 37 |  |  |  |  | CCC(C)(C)c1ccc(OCCCCCCCCN2CCC(C)CC2)cc1
1490 |  |  |  |  |  | CCC(C)(C)c1ccc(OCCCCCCCN2CCCCCC2)cc1
> 1000 | 48 |  |  |  |  | CCC(C)(C)c1ccc(OCCCCCN2CCC(C)CC2)cc1
> 1000 | 40 |  |  |  |  | CCC(C)(C)c1ccc(OCCCCCCCCN2CCCCCC2)cc1
428 |  | 100 | 11 |  |  | CCC(C)(C)c1ccc(OCCCN2CCCC(C)C2)cc1 (configuration not stated)
417 |  | > 1000 | 7 |  |  | CCC(C)(C)c1ccc(OCCCN2CCCC(C)(C)C2)cc1
> 1000 | 22 |  |  |  |  | CCC(C)(C)c1ccc(OCCCCCCCCN2CCCCC2)cc1
1130 |  |  |  |  |  | CCC(C)(C)c1ccc(OCCCCCN2CCCCCC2)cc1
> 1000 | 21 |  |  |  |  | CCC(C)(C)c1ccc(OCCCCCCN2CCCCC2)cc1
609 |  |  |  |  |  | CCC(C)(C)c1ccc(OCCCCN2CCCCCC2)cc1
> 1000 | 37 |  |  |  |  | CCC(C)(C)c1ccc(OCCCCCCN2CCC(C)CC2)cc1
390 |  |  |  |  |  | CCC(C)(C)c1ccc(OCCCCCCN2CCCCCC2)cc1
